# Substitutions are numbered along the chain they refer to. “And” between values parts separate entries of the source, which are not always exact repeats. Identical values can stand only once.
# What was measured:
# Test in all cases: 3′-CMP titration followed by 1H-15N HSQC, NMR line shape analysis
# [1] = molecular target: T1, RNase A (H48A) (Bos taurus, UniProt P61823, H74A); type: binding
# T1 sequence (P61823 27-150 H74A): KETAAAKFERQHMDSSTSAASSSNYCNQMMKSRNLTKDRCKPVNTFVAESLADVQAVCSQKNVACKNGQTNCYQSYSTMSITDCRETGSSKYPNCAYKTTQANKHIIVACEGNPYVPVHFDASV
# [2] = molecular target: T2, WT RNase A (Bos taurus, UniProt P61823); type: binding, bovine; details: for koff: global two-state fit of residues, 298 K, pH 6.4
# T2 sequence (P61823 27-150): T1 sequence (P61823 27-150 H74A) with A48H
# Method in brief: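 Each point recorded as a 1H-15N sensitivity-enhanced HSQC at 11.7 T, with spectral widths of 1600 Hz (t1) and 7000 Hz (t2). Kd and koff were taken from NMR line-shape fits of backbone amide shift changes.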
# [3] = molecular target: T3, RNase AECP (RNase A with loop 1 from ECP) (Bos taurus, UniProt P61823, DEL40-47/INS50PP/S49L/Y51R); type: binding
# T3 sequence (P61823 with tags, fused parts or gaps DEL40-47/S49L/INS50PP/Y51R): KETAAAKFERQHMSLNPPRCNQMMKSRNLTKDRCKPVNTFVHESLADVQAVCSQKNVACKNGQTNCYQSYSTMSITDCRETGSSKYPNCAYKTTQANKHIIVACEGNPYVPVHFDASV
smiles,measurement,setting,value
"Nc1ccn([C@@H]2O[C@H](CO)[C@@H](OP(=O)(O)O)[C@H]2O)c(=O)n1 [3′-CMP, cytidine-3′-monophosphate]",Kd,[1],895 ± 50 µM
same,decrease in koff relative to WT,[1]; H48A vs WT RNase A,10 fold and ~ 10 fold
same,reduction of binding affinity relative to WT,[1]; H48A vs WT RNase A,~ 12 fold
same,kon,"[1]; RNase A H48A mutant, kon determined from koff/Kd",1.59 × 10^5 ± 2.30 × 10^4 M^−^1s^−^1
same,koff,[1]; pH 6.4,142 ± 19 s⁻¹
same,Kd,[2],74 ± 2 µM
same,koff,[2]; WT RNase A,1155 ± 120 s⁻¹
same,kon,"[2]; WT RNase A, kon determined from koff/Kd",1.56 × 10^7 ± 1.67 × 10^6 M^−^1s^−^1
same,koff,"[2]; pH 6.4, WT RNase A",~1200 s⁻¹
same,Kd,[3],300 ± 16 µM
same,kon,"[3]; RNase AECP chimera, kon determined from koff/Kd",3.20 × 10^5 ± 3.45 × 10^4 M^−^1s^−^1
same,decrease in koff relative to WT,[3]; RNase AECP vs WT RNase A,10 fold and ~ 10 fold
same,reduction of binding affinity relative to WT,[3]; RNase AECP vs WT RNase A,~ 4 fold
same,koff,[3]; pH 6.4,96 ± 9 s⁻¹
